The values below come from ChEMBL document CHEMBL1153823, “Design, synthesis, and biological evaluation of new 5-HT4 receptor agonists: application as amyloid cascade modulators and potential therapeutic utility in Alzheimer's disease” (J Med Chem, 2009).

For assay [1], the target named is T1, 5-hydroxytryptamine receptor 4 (Homo sapiens, UniProt Q13639). The assay can be described thus: Displacement of [3H]GR-113808 from human 5HT4 isoform E receptor expressed in rat C6 cells at 10 nM by liquid scintillation counting. It counts as cell-based. For orientation: Loss of bound radioactivity is the signal in a displacement assay; it reports binding, not function.

Assay [2] has as its target T1, 5-hydroxytryptamine receptor 4. Kind of assay: Agonist activity at human 5HT4 isoform E receptor expressed in rat C6 cells assessed as cAMP accumulation at 10 nM by radio-immunoassay relative to 5HT. The format is functional, cell-based. An outline of the steps: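 C6 glial cells stably transfected with h5-HT4(e)R, grown to confluence, serum-free 4 h, then preincubated 15 min in serum-free medium with 5 mM theophylline and 10 µM pargyline. […] Stopped with ice-cold perchloric acid; cAMP by radioimmunoassay; response normalized to 5-HT maximum.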

A short description of assay [3]: Inhibition of amyloid beta (25-35) polymerization assessed as inhibition of fibril formation at 10 uM by UV-visible measurement. An outline of the steps: (§1)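 Aβ25-35 (100 µM final) with agonist (10 µM final, added in MeOH) in 10 mM phosphate buffer pH 7.2, prepared at 4 °C. UV-visible spectra 190–600 nm at 15 °C read after 6 h; agonist-alone spectra subtracted, Aβ-alone control run in parallel. At least three independent measurements. IC50 obtained by least-squares sigmoidal fit, for agonists at least as active as curcumin.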

The nature of assay [4]: Inhibition of amyloid beta (25-35) polymerization assessed as inhibition of fibril formation by UV-visible measurement. In outline:
as §1

Assay [5] deals with T1, 5-hydroxytryptamine receptor 4. Kind of assay: Displacement of [3H]GR-113808 from human 5HT4 isoform E receptor expressed in rat C6 cells by liquid scintillation counting. The format is cell-based.
The target is the same in assay [6]. The assay can be described thus: Agonist activity at human 5HT4 isoform E receptor expressed in rat C6 cells assessed as cAMP accumulation by radio-immunoassay relative to 5HT. It counts as functional, cell-based. An outline of the steps:
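C6 glial cells stably transfected with h5-HT4(e)R, grown to confluence, serum-free 4 h, then preincubated 15 min in serum-free medium with 5 mM theophylline and 10 µM pargyline.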
(Cyclic AMP is a second messenger, typically raised through Gs and lowered through Gi signalling.)

Assay [7] relates to Mus musculus. The assay can be described thus: Increase in sAPPalpha levels in C57BL/6J mouse brain hippocampus at 5 mg/kg, sc after 90 mins by Western blot. It counts as functional, organism-based. Further details: dose 5 mg/kg. In outline:
(§2)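 Male C57BL/6j mice, 8 weeks, 23–27 g, 7–9 per group, single subcutaneous dose 5 mg/kg in 0.9% NaCl (saline controls 5 mL/kg). Killed 90 min later. Hippocampus and cortex sonicated in Tris/NaCl with protease inhibitors, spun 100000g 45 min. sAPPα immunoblot, normalized to β-actin densitometry, expressed as % of saline controls. One-way ANOVA with PLSD.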
On the technique in general: Immunoblotting shows a protein as a band on a membrane.

Assay [8] has as its system Mus musculus. The assay can be described thus: Increase in sAPPalpha levels in C57BL/6J mouse brain cortex at 5 mg/kg, sc after 90 mins by Western blot. The format is functional, organism-based. Also on record: dose 5 mg/kg. An outline of the steps: as §2

Activity calls are given as the source filed them. The rule behind the calls is not given here. A value given as a limit tells only on which side of the number the result lay.

T1 sequence (Q13639 whole entry, canonical isoform): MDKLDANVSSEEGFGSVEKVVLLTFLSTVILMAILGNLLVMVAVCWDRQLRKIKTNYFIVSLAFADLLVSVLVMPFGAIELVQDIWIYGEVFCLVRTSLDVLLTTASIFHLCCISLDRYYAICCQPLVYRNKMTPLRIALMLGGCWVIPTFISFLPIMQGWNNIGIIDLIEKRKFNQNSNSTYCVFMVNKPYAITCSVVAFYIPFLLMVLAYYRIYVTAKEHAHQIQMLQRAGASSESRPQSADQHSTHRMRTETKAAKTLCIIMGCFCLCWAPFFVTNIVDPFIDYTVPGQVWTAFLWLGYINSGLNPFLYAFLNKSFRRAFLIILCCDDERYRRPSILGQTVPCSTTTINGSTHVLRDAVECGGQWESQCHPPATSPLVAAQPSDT

Consider `COc1cc(N)c(Cl)cc1C(=O)OCCN1CCC(NC(=O)Cc2ccc([N+](=O)[O-])cc2)CC1`, for which, in assay [1], the Activity is 20%. The Emax in assay [2] worked out at 20%.
Consider `COc1cc(N)c(Cl)cc1C(=O)OCCN1CCC(NC(=O)c2ccc([N+](=O)[O-])o2)CC1`, for which the Activity in assay [1] is below 10%.
Compound `COc1cc(N)c(Cl)cc1C(=O)OCCN1CCC(CNC(=O)c2ccsc2)CC1` showed an Activity in assay [1] of 10%. Moreover, in assay [2], the Emax was 0%.
The corresponding values for `COc1cc(N)c(Cl)cc1C(=O)OCCN1CCC(CNC(=O)c2cccs2)CC1` are 20% and below 10%.
The corresponding values for `CCCC(=O)NCC1CCN(CCOC(=O)c2cc(Cl)c(N)cc2OC)CC1` are 20% and below 10%.
In the case of `COc1cc(N)c(Cl)cc1C(=O)OCCN1CCC(NC(=O)CCC2CCCCC2)CC1`, in assay [1], the Activity came out at 0%.
In assay [1], `COc1cc(N)c(Cl)cc1C(=O)OCCN1CCCCC1` displayed an Activity of 40%. For the same compound, the Emax in assay [2] turned out to be 45%.
Take `COc1cc(N)c(Cl)cc1C(=O)OCCN1CCC(NC(=O)CCCCc2ccccc2)CC1`: in assay [1], the Activity is below 10%.
`COc1cc(N)c(Cl)cc1C(=O)OCCN1CCC(NC(=O)CCc2ccccc2)CC1` showed an Activity in assay [1] of 20%. Besides, the Emax in assay [2] is below 10%.
The corresponding values for `COc1cc(N)c(Cl)cc1C(=O)OCCN1CCC(NC(=O)c2cccs2)CC1` are 20% and below 10%.
In the same order, the values of `COc1cc(N)c(Cl)cc1C(=O)OCCN1CCC(CNC(=O)CSc2ccccc2)CC1` are 30% and below 10%.
In the same order, the values of `COc1cc(N)c(Cl)cc1C(=O)OCCN1CCC(CNC(=O)c2ccc(C)nc2O)CC1` are 10% and 10%.
In turn, `COc1cc(N)c(Cl)cc1C(=O)OCCN1CCC(NC(=O)CC2CCCCC2)CC1` returned an Activity in assay [1] below 10%.
Consider `COc1cc(N)c(Cl)cc1C(=O)OCCN1CCC(CNC(=O)Cc2ccc(Br)cc2)CC1`, for which the Activity in assay [1] was found to be 40%. Also, the Emax in assay [2] was determined as 0%.
In the same order, the values of `COc1cc(N)c(Cl)cc1C(=O)OCCN1CCC(CNC(=O)CC2CCCCC2)CC1` are 20% and below -10%.
The corresponding values for `COc1cc(N)c(Cl)cc1C(=O)OCCN1CCC(NC(=O)CSc2ccccc2)CC1` are 20% and below 10%.
Regarding `COc1ccc(OC)c(/C=C/C(=O)NCC2CCN(CCOC(=O)c3cc(Cl)c(N)cc3OC)CC2)c1`, the Activity in assay [1] was 20%.
As to `COc1cc(N)c(Cl)cc1C(=O)OCCN1CCC(CNC(=O)CCCCc2ccccc2)CC1`, the Activity in assay [1] is 10%. The Emax in assay [2] was found to be 10%.
As for `COc1cc(N)c(Cl)cc1C(=O)OCCN1CCC(NC(=O)CCCNS(=O)(=O)c2ccc(C)cc2)CC1`, in assay [1], the Activity was 10%. Also, the Emax in assay [2] was 10%.
`CCCC(=O)NC1CCN(CCOC(=O)c2cc(Cl)c(N)cc2OC)CC1` gave an Activity in assay [1] of 0%.
Compound `COc1cc(N)c(Cl)cc1C(=O)OCCN1CCC(CNC(=O)CCCNS(=O)(=O)c2ccc(-c3ccccc3)cc2)CC1` came in with an Activity in assay [1] of 10%. In addition, the Emax in assay [2] was below 10%.
On to `COc1cc(N)c(Cl)cc1C(=O)OCCN1CCC(CNC(=O)CCc2cccs2)CC1`, for which, in assay [1], the Activity was 30%. The Emax in assay [2] was 30%.
As to `COc1cc(/C=C/C(=O)CC(=O)/C=C/c2ccc(O)c(OC)c2)ccc1O` [CURCUMIN], in assay [3], the inhibition amounted to 45%. The IC50 in assay [4] came to 10 µM.
`COc1cc(N)c(Cl)cc1C(=O)OCCN1CCC(NC(=O)c2ccsc2)CC1`: in assay [1], the Activity came out at 10%. The Emax in assay [2] came to 20%.
Compound `COc1cc(N)c(Cl)cc1C(=O)OCCN1CCC(CNC(=O)CCc2ccccc2)CC1` yielded an Activity in assay [1] of 20%. For the same compound, in assay [2], the Emax was found to be 20%.
Take `COc1cc(N)c(Cl)cc1C(=O)OCCN1CCC(CNC(=O)c2ccccc2F)CC1`: the Activity in assay [1] came to 20%. Further, the Emax in assay [2] came out at 0%.
In the same order, the values of `COc1cc(N)c(Cl)cc1C(=O)OCCN1CCC(NC(=O)CCc2cccs2)CC1` are 10% and 10%.
In turn, `COc1cc(N)c(Cl)cc1C(=O)OCCN1CCC(NC(=O)c2ccc(C)nc2O)CC1` returned an Activity in assay [1] below 10%.
`COc1ccc(OC)c(CC(=O)NCC2CCN(CCOC(=O)c3cc(Cl)c(N)cc3OC)CC2)c1` showed an Activity in assay [1] of 40%. Further, the Emax in assay [2] was 10%.
As to `COc1cc(N)c(Cl)cc1C(=O)OCCN1CCC(NC(=O)Cc2ccc(Br)cc2)CC1`, the Activity in assay [1] is 10%. Further, the Emax in assay [2] amounted to 10%.
In assay [1], `COc1cc(N)c(Cl)cc1C(=O)OCCN1CCC(CNC(=O)Cc2ccccc2Cl)CC1` returned an Activity above 50%. Besides, in assay [2], the Emax came out at 20%.
The corresponding values for `COc1cc(N)c(Cl)cc1C(=O)OCCN1CCC(CNC(=O)CC(C)(C)C)CC1` are 10% and 10%.
Compound `COc1cc(N)c(Cl)cc1C(=O)OCCN1CCC(CNC(=O)CCCNS(=O)(=O)c2ccc(C)cc2)CC1` came in with an Activity in assay [1] above 50%. Moreover, the affinity in assay [5], expressed as Ki, was 2 nM. Moreover, the concentration for a half-maximal effect (EC50) in assay [6] turned out to be 68 nM. Further, the Emax in assay [2] is above 70%.
As to `COc1cc(N)c(Cl)cc1C(=O)OCCN1CCC(NC(=O)CCCc2ccccc2)CC1`, the Activity in assay [1] worked out at 20%. The Emax in assay [2] turned out to be 20%.
In the case of `COc1cc(N)c(Cl)cc1C(=O)OCCN1CCC(NC(=O)c2ccccc2F)CC1`, the Activity in assay [1] stood at 10%. Also, in assay [2], the Emax came out at 10%.
Consider `COc1cc(N)c(Cl)cc1C(=O)OCCN1CCC(NC(=O)CCCNCCCc2ccccc2)CC1`, for which, in assay [5], the Ki amounted to 12 nM. In assay [2], the Emax came to 50%.
For the compound `COc1cc(N)c(Cl)cc1C(=O)OCCN1CCC(CNC(=O)CCCc2ccccc2)CC1`, the Activity in assay [1] was determined as 20%. The Emax in assay [2] came out at 0%.
Regarding `COc1cc(N)c(Cl)cc1C(=O)OCCN1CCC(CNC(=O)C(C)C)CC1`, the Activity in assay [1] turned out to be 20%. Besides, the Emax in assay [2] was found to be 10%.
For the compound `COc1cc(N)c(Cl)cc1C(=O)OCCN1CCC(NC(=O)CCCNCCCc2ccc(CCCNCCCC(=O)NC3CCN(CCOC(=O)c4cc(Cl)c(N)cc4OC)CC3)cc2)CC1`, the inhibition in assay [3] turned out to be 49%. In assay [1], this compound gave an Activity of 10%. The compound also registered a Ki in assay [5] of 14 nM. Further, the EC50 in assay [6] was 9 nM. The outcome in assay [7] and in assay [8] was Active. Further, the IC50 in assay [4] came out at 9 µM. Moreover, the Emax in assay [2] is above 50%.
`COc1cc(N)c(Cl)cc1C(=O)OCCN1CCC(NC(=O)Cc2ccccc2Cl)CC1`: the Activity in assay [1] came out at 10%. Affinity in assay [5] was put at a Ki of 5 nM. The concentration giving a half-maximal response (EC50) in assay [6] worked out at 18 nM. Also, the Emax in assay [2] is above 50%.
In the case of `COc1cc(N)c(Cl)cc1C(=O)OCCN1CCC(NC(=O)CC(C)C)CC1`, the Activity in assay [1] was below 10%. Also, in assay [2], the Emax worked out at 10%.
The corresponding values for `COc1cc(N)c(Cl)cc1C(=O)OCCN1CCC(CNC(=O)CCC2CCCCC2)CC1` are 10% and above 50%.
The corresponding values for `COc1cc(N)c(Cl)cc1C(=O)OCCN1CCC(CNC(=O)CC(C)C)CC1` are 20% and 40%.
`COc1cc(N)c(Cl)cc1C(=O)OCCN1CCC(CNC(=O)Cc2ccc([N+](=O)[O-])cc2)CC1`: in assay [1], the Activity came out at 40%. For the same compound, the Emax in assay [2] was above 50%.

What is called Emax is the maximal effect, on the per cent scale that the assay sets. In general, inhibition refers to the percentage by which the read-out fell short of the control. The term IC50 denotes the concentration needed to halve the response being measured. As usually defined, the Ki is the equilibrium dissociation constant of an inhibitor or competing ligand from its target. Broadly, the EC50 is the midpoint of the concentration-response curve.
